Screening data (PubChem BioAssay)
MrgX1 allo act = allosterically activates human MrgX1 receptor signaling; MrgX1-HEK293, Fluo-4 calcium flux, FDSS; active compounds read high; B-score at 10 µM; hit rate 0.63% among 310,000; Q96LB2;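 active means plate-corrected calcium response at least 3 library SD above typical, normal starting fluorescence, not activating the receptor alone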;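 further: compound read alongside a low EC10 to EC30 dose of BAM8-22 agonist; peak minus trough fluorescence over baseline measured at the second addition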
Target sequence (Q96LB2 whole entry, looked up): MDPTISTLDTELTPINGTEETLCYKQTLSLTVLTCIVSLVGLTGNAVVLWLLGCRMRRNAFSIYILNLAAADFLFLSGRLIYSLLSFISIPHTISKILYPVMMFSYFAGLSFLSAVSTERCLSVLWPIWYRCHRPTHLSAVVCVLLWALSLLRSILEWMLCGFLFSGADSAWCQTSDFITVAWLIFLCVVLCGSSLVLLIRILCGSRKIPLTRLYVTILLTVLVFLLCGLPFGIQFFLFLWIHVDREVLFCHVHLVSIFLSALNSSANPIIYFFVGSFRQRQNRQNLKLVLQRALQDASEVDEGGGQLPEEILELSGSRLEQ
RGS4 block = human RGS4 inhibition. P49798. HEK293 M3R/RGS4 inducible, Fluo-4 calcium flux; active compounds read high; triggered by carbachol at its EC20. B-score at 10 µM. hit rate 0.45% among 310,000;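 active means B-score, a plate-corrected calcium signal, over three deviations above library mean, with baseline fluorescence within five deviations of library mean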;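 further: RGS4 expression induced by doxycycline in cells with stable M3 receptor; B-score is computed from the integrated fluorescence ratio over baseline after carbachol; higher B-score means a larger calcium signal and so more RGS4 inhibition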
Target sequence (P49798 whole entry, looked up): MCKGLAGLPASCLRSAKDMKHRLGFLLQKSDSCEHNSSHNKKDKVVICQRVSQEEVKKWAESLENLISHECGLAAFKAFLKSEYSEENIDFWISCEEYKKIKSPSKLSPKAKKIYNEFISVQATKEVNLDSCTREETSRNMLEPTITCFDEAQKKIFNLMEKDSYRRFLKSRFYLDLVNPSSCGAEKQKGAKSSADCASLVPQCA
RGS4 act = potentiators or activators of RGS4 | HEK293 M3R/inducible RGS4, carbachol calcium flux Fluo4; active compounds read low | B-score at 10 µM | hit rate 0.92% among 310,000;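 active means B-score of the integrated calcium signal more than 4 SD below the library mean, with starting fluorescence not abnormally high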;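 further: negative B-score means reduced calcium response which marks RGS4 activation or potentiation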
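Test system: HEK293 cells with stable M3R and inducible RGS4; also added: carbachol at ECmax as muscarinic agonist stimulus; schedule: dye loading 30 min 37 °C, buffer rest 30 min RT; technique: kinetic calcium fluorescence imaging with Fluo4-AM dye, 2 µM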
MrgX1 antagonist = blocks BAM8-22 activation of human MrgX1 receptor; Q96LB2; MRGX1-HEK293 calcium flux, Fluo-4, BAM8-22 antagonism; active compounds read low; B-score at 10 µM; hit rate 1.3% among 310,000;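 active means calcium-response B-score plate-corrected more than 3 library SD below zero, starting fluorescence within 5 deviations, no agonist response on first addition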;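 further: peak minus trough fluorescence over baseline after final BAM8-22 challenge near maximal dose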
MrgX1 ag = human MrgX1 receptor agonism, primary screen; Q96LB2; MrgX1-HEK293 cells, Fluo-4 calcium fluorescence, agonist mode; active compounds read high; B-score at 10 µM; hit rate 0.44% among 310,000;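 active means calcium response B-score plate-corrected fluorescence ratio at least 3 library SD, with starting fluorescence B-score inside 5 SD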
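System – MrgX1-expressing HEK293 cells · Incubation – cells plated overnight, dye loaded 0.5 h 37 °C, 0.5 h room temperature · Technique – kinetic Fluo-4 NW fluorescence of intracellular calcium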
Hits are given with their value. Most compounds without a hit are left out; they make up all but 3.5% or so of the library.

Screening O=C(/C=C/c1ccccc1Cl)c1cccnc1 returned MrgX1 allo act inactive, RGS4 block inactive, RGS4 act inactive, MrgX1 antagonist inactive and MrgX1 ag 28.
Screening Cc1ccccc1CC1(CO)CCCN(C(=O)c2ccccc2N(C)C)C1 (stereo unspecified) returned MrgX1 allo act inactive, RGS4 block inactive, RGS4 act inactive, MrgX1 antagonist inactive and MrgX1 ag inactive.
CCOC(=O)N1CCN(c2c(N3CCOCC3)c(=O)c2=O)CC1 was read as MrgX1 allo act inactive, RGS4 block inactive, RGS4 act inactive, MrgX1 antagonist inactive and MrgX1 ag inactive.
O=C(Nc1ccc(Cl)cc1)Nc1ccc(N2CCCC2)c(S(=O)(=O)Nc2ccccc2Cl)c1 was read as MrgX1 allo act inactive, RGS4 block inactive, RGS4 act inactive, MrgX1 antagonist -6 and MrgX1 ag inactive.
COc1ccc(CN2CC[C@@H](N3CCOCC3)[C@H](O)C2)cc1F was read as MrgX1 allo act inactive, RGS4 block inactive, RGS4 act inactive, MrgX1 antagonist inactive and MrgX1 ag inactive.
Screening CCn1cc(S(=O)(=O)N2CCc3ccccc3C2)cn1 returned MrgX1 allo act inactive, RGS4 block inactive, RGS4 act inactive, MrgX1 antagonist inactive and MrgX1 ag inactive.
CCCn1nc([N+](=O)[O-])c(C(C#N)c2nc3ccccc3s2)c(Cl)c1=O (stereo unspecified) was read as MrgX1 allo act inactive, RGS4 block inactive, RGS4 act inactive, MrgX1 antagonist inactive and MrgX1 ag 28.9.
`CCOC(=O)CCNC(=O)N1CCCC(N2CCN(c3ccc(OC)cc3)CC2)C1` (stereo unspecified) gave MrgX1 allo act inactive, RGS4 block inactive, RGS4 act inactive, MrgX1 antagonist inactive and MrgX1 ag inactive.
Screening COc1ccc(-c2c[n+](CC(=O)OC3CC(C)CCC3C(C)C)c3n2CCC3)cc1 (stereo unspecified) returned MrgX1 allo act inactive, RGS4 block inactive, RGS4 act -6.97, MrgX1 antagonist -4.85 and MrgX1 ag inactive.
O=C(c1cc(COc2ccc(F)cc2Cl)on1)N1CC[C@@H]2CCCC[C@H]2C1 was read as MrgX1 allo act inactive, RGS4 block inactive, RGS4 act inactive, MrgX1 antagonist inactive and MrgX1 ag inactive.
For O=C(COC(=O)CCc1ccc(S(=O)(=O)N2CCOCC2)cc1)NCc1ccccc1 the results were MrgX1 allo act 6.8, RGS4 block inactive, RGS4 act inactive, MrgX1 antagonist inactive and MrgX1 ag inactive.
N=c1oc2cc(O)ccc2cc1C(=O)Nc1ccc(Cl)cc1 was read as MrgX1 allo act inactive, RGS4 block inactive, RGS4 act inactive, MrgX1 antagonist inactive and MrgX1 ag inactive.
O=[N+]([O-])c1ccccc1CCc1cnc(Cl)s1 was read as MrgX1 allo act inactive, RGS4 block inactive, RGS4 act inactive, MrgX1 antagonist inactive and MrgX1 ag inactive.
`CCCOc1ncnc2c1[nH]c1ccccc12` gave MrgX1 allo act inactive, RGS4 block inactive, RGS4 act inactive, MrgX1 antagonist inactive and MrgX1 ag inactive.
For COc1ccc(-c2ccc(=O)n(Cc3cccc(Cl)c3)n2)cc1 the results were MrgX1 allo act 7.9, RGS4 block inactive, RGS4 act inactive, MrgX1 antagonist inactive and MrgX1 ag inactive.
Screening Cc1cccc(-n2ncc3c2CCCC3NC(=O)CCN2CCCCO2)c1C (stereo unspecified) returned MrgX1 allo act inactive, RGS4 block inactive, RGS4 act inactive, MrgX1 antagonist inactive and MrgX1 ag inactive.
Screening O=C(Nc1cc(S(=O)(=O)N2CCCCC2)ccc1N1CCCCC1)C1CC1 returned MrgX1 allo act inactive, RGS4 block inactive, RGS4 act inactive, MrgX1 antagonist inactive and MrgX1 ag inactive.
Screening CC(C)=CCOc1ccc([C@@H]2COc3c(ccc4c3C=CC(C)(C)O4)C2)c(O)c1 returned MrgX1 allo act inactive, RGS4 block inactive, RGS4 act -9.4, MrgX1 antagonist inactive and MrgX1 ag inactive.
Screening Cc1cc(N2C(=O)C(O)=C(C(=O)c3cc4ccccc4o3)C2c2ccc(OC(C)C)cc2)no1 (stereo unspecified) returned MrgX1 allo act inactive, RGS4 block inactive, RGS4 act inactive, MrgX1 antagonist inactive and MrgX1 ag inactive.
Screening Cc1c(N=C(N)/N=C(\N)Nc2ccccc2)c(=O)n(-c2ccccc2)n1C returned MrgX1 allo act inactive, RGS4 block inactive, RGS4 act inactive, MrgX1 antagonist -4.6 and MrgX1 ag inactive.
`CCOC(=O)c1c(-c2cccc([N+](=O)[O-])c2)csc1NC(=O)C1CC1` gave MrgX1 allo act inactive, RGS4 block inactive, RGS4 act -7.7, MrgX1 antagonist inactive and MrgX1 ag inactive.
For CCc1noc(C)c1C(=O)N1CCSC1=Nc1cccc(Cl)c1C the results were MrgX1 allo act inactive, RGS4 block inactive, RGS4 act inactive, MrgX1 antagonist inactive and MrgX1 ag inactive.
For CCN1CCN(Cc2ccc(NC(=O)c3ccc(C)c(NC(=O)C(=O)c4c[nH]c5ccccc45)c3)cc2C(F)(F)F)CC1 the results were MrgX1 allo act inactive, RGS4 block inactive, RGS4 act -8.8, MrgX1 antagonist inactive and MrgX1 ag inactive.
`Cc1c(C(=O)NCc2cccnc2)oc2ccc(S(=O)(=O)N3CCC4(CC3)OCCO4)cc12` gave MrgX1 allo act inactive, RGS4 block inactive, RGS4 act inactive, MrgX1 antagonist inactive and MrgX1 ag inactive.
For CCCCN=c1scc(-c2ccc3c(c2)NC(=O)CO3)n1N=C1CCCC1 the results were MrgX1 allo act inactive, RGS4 block inactive, RGS4 act inactive, MrgX1 antagonist inactive and MrgX1 ag 32.
For O=C1CCCc2oc3c(cc(NS(=O)(=O)c4ccc5c6c(cccc46)C(=O)N5)c4ccccc43)c21 the results were MrgX1 allo act 7, RGS4 block inactive, RGS4 act inactive, MrgX1 antagonist inactive and MrgX1 ag inactive.
For COc1cc(CCC(=O)OCC(=O)Nc2ccc(C)cc2Cl)cc(OC)c1OC the results were MrgX1 allo act inactive, RGS4 block inactive, RGS4 act inactive, MrgX1 antagonist inactive and MrgX1 ag inactive.
For CCCc1cc(-c2[nH]ncc2-c2ccc(C(=O)OCC)o2)c(O)cc1O the results were MrgX1 allo act inactive, RGS4 block inactive, RGS4 act inactive, MrgX1 antagonist inactive and MrgX1 ag inactive.
Screening CCCCn1nnnc1SCC(=O)NNC(=O)C1CCCCC1 returned MrgX1 allo act inactive, RGS4 block inactive, RGS4 act inactive, MrgX1 antagonist -5.1 and MrgX1 ag inactive.
`C[n+]1ccc(/C=C/c2c[nH]c3ccc(F)cc23)cc1` gave MrgX1 allo act inactive, RGS4 block inactive, RGS4 act -7.8, MrgX1 antagonist inactive and MrgX1 ag inactive.
Screening COc1ccc(NC(=S)NNC(=O)c2ccco2)c(OC)c1 returned MrgX1 allo act inactive, RGS4 block inactive, RGS4 act inactive, MrgX1 antagonist -5.3 and MrgX1 ag inactive.
`Cc1cc2[nH]c(=O)c(=O)[nH]c2cc1S(=O)(=O)Nc1cccc(Cl)c1C` gave MrgX1 allo act inactive, RGS4 block inactive, RGS4 act inactive, MrgX1 antagonist inactive and MrgX1 ag inactive.
Screening CCOC(=O)C1=NN(C(=O)c2ccc(OC)cc2)C(O)(c2ccc(Cl)cc2)C1 (stereo unspecified) returned MrgX1 allo act inactive, RGS4 block inactive, RGS4 act inactive, MrgX1 antagonist inactive and MrgX1 ag 48.4.
CCN(CC(=O)Nc1ccc(OC)cc1)C(=O)c1ccccc1Sc1ccccc1C#N was read as MrgX1 allo act inactive, RGS4 block inactive, RGS4 act inactive, MrgX1 antagonist inactive and MrgX1 ag inactive.
